Source: ChEMBL document CHEMBL4118021, “Studies of TAK1-centered polypharmacology with novel covalent TAK1 inhibitors” (Bioorg Med Chem, 2017)
Active and inactive are the calls of the source. No cut-off for these calls is given here.

Tests used:
[1] = Increase in secretion of basic-FGF in poly(I:C) activated RA patient-derived synovial fibroblasts at 0.6 to 3 uM preincubated for 3 hrs followed by poly(I:C) stimulation measured after 18 hrs by sandwich immunoassay; details: human
In short: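 Primary human RA synovial fibroblasts (donor RA2159) seeded at 1000 viable cells/well, grown ~24 h at 37 °C/5% CO2, then starved overnight in basal medium and for a further ~4 h in basal medium with 0.1% BSA. Inhibitor or DMSO given 3 h before stimulation. Supernatants from two adjacent wells pooled as one replicate, biological duplicate. Luminex multiplex panels (48 analytes), diluted 1:3. Mock-supernatant background and spiked-ligand cross-reactivity controls included.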

[2] = target: Serine/threonine-protein kinase RIO3 (Homo sapiens) (UniProt O14730); assay: Inhibition of full length human RIOK3 (1 to 519 residues) expressed in bacterial expression system assessed as enzyme activity at 10 uM by KINOMEScan assay relative to control; set-up: scale not given: the % may be the effect or the level left
In short: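 In vitro ATP-site competition binding assay (KinomeScan) across a panel of 456 kinases. Compound was tested at 1 and 10 μM. The read-out is the binding inhibition score relative to control.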

[3] = target: T1, Dual specificity mitogen-activated protein kinase kinase 4 (Homo sapiens) (UniProt P45985); assay: Inhibition of human MEK4 (84 to 399 residues) expressed in mammalian expression system assessed as enzyme activity at 1 uM by KINOMEScan assay relative to control; set-up: scale not given: the % may be the effect or the level left
T1 sequence (whole entry): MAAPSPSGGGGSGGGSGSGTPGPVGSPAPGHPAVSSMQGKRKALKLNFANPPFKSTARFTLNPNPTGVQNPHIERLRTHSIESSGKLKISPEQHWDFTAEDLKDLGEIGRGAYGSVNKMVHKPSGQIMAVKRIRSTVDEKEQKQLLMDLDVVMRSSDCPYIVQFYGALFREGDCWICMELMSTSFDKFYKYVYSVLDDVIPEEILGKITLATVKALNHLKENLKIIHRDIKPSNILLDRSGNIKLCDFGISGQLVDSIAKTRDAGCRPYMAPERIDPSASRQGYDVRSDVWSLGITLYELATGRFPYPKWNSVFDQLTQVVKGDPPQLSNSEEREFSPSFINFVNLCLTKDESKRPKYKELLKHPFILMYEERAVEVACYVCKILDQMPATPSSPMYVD
In short: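 In vitro ATP-site competition binding assay across a panel of 456 kinases, with compound tested at 1 and 10 μM.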

[4] = target: Inhibitor of nuclear factor kappa-B kinase subunit epsilon (Homo sapiens) (UniProt Q14164); assay: Inhibition of IKKe in human SKCO1 cells at 1 uM after 4 hrs using biotin labeled DIKPGNIMR probe by mass-spectrometric analysis relative to control; assay type: cell-based
NCI-H358 = assay: Antiproliferative activity against human NCI-H358 cells harboring KRAS G12C mutant after 72 hrs by CellTiter-Glo assay; assay type: functional, cell-based
In short: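 NCI-H23 or NCI-H358 cells seeded at 2000 cells/well and grown 48 h before drug. Varying doses were added and cells incubated 72 h. Viability was read as CellTiter-Glo luminescence, and growth-inhibition IC50 was calculated from dose-response curves.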

[5] = target: Protein LSM12 (Homo sapiens) (UniProt Q3MHD2); assay: Binding affinity to LSM12 in human NCI-H23 cells at 1 uM by mass spectrometry based pull down assay; assay type: cell-based
[6] = target: T1, Dual specificity mitogen-activated protein kinase kinase 4 (Homo sapiens); assay: Binding affinity to MAP2K4 in human NCI-H23 cells at 1 uM by mass spectrometry based pull down assay; assay type: cell-based
[7] = target: Y-box-binding protein 1 (Homo sapiens) (UniProt P67809); assay: Binding affinity to YBX1 in human NCI-H358 cells at 1 uM by mass spectrometry based pull down assay; assay type: cell-based
[8] = target: Large ribosomal subunit protein bL19m (Homo sapiens) (UniProt P49406); assay: Binding affinity to MRPL19 in human NCI-H23 cells at 1 uM by mass spectrometry based pull down assay; assay type: cell-based
[9] = target: 80S Ribosome (Homo sapiens) (UniProt P08865+P42677+P62753+P15880+P23396+P61247+P62701+P22090+P46782+P62081+P62241+P46781+P46783+P62280+P25398+P62277+P62263+P62841+P62244+P62249+P08708+P62269+P39019+P60866+P63220+P62266+P62847+P62851+P62854+P62979+P62857+P62273+P62861+P39023+P36578+P46777+Q02878+P18124+P62424+P62917+P32969+P27635+P62906+P62913+P30050+P26373+P40429+P50914+P61313+P18621+Q07020+Q02543+P84098+P46778+P35268+P62829+P62750+P83731+P61254+P61353+P46776+P46779+P47914+P62888+P62899+P62910+P49207+P42766+P18077+Q9Y3U8+P83881+P61927+P61513+P63173+P62891+P62945+P05388+P05386); assay: Binding affinity to RPS12 in human NCI-H358 cells at 1 uM by mass spectrometry based pull down assay; assay type: cell-based
[10] = target: Replication factor C subunit 5 (Homo sapiens) (UniProt P40937); assay: Binding affinity to RFC5 in human NCI-H358 cells at 1 uM by mass spectrometry based pull down assay; assay type: cell-based
[11] = target: Cyclin-G-associated kinase (Homo sapiens) (UniProt O14976); assay: Binding affinity to GAK in human NCI-H23 cells at 1 uM by mass spectrometry based pull down assay; assay type: cell-based
[12] = target: AH receptor-interacting protein (Homo sapiens) (UniProt O00170); assay: Binding affinity to AIP in human NCI-H23 cells at 1 uM by mass spectrometry based pull down assay; assay type: cell-based
In short: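 NCI-H23 or NCI-H358 cells were grown and lysed. Lysates were incubated overnight at 4 °C with 1 μM biotinylated covalent probe or DMSO, then pulled down on streptavidin beads. Proteins were run on polyacrylamide gels and stained with Coomassie. Bands were excised, digested and identified by mass spectrometry.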

[13] = target: Opioid growth factor receptor (Homo sapiens) (UniProt Q9NZT2); assay: Binding affinity to OGFR in human NCI-H358 cells at 1 uM by mass spectrometry based pull down assay; assay type: cell-based
[14] = target: Casein kinase II subunit beta (Homo sapiens) (UniProt P67870); assay: Binding affinity to CSNK2B in human NCI-H23 cells at 1 uM by mass spectrometry based pull down assay; assay type: cell-based
[15] = target: Cytosolic iron-sulfur assembly component 2A (Homo sapiens) (UniProt Q9H5X1); assay: Binding affinity to FAM96A in human NCI-H23 cells at 1 uM by mass spectrometry based pull down assay; assay type: cell-based
[16] = target: Acidic leucine-rich nuclear phosphoprotein 32 family member A (Homo sapiens) (UniProt P39687); assay: Binding affinity to ANP32A in human NCI-H358 cells at 1 uM by mass spectrometry based pull down assay; assay type: cell-based
[17] = target: Thymidine kinase, cytosolic (Homo sapiens) (UniProt P04183); assay: Binding affinity to TK1 in human NCI-H358 cells at 1 uM by mass spectrometry based pull down assay; assay type: cell-based
Thymidine kinase, cytosolic (Homo sapiens), sequence (P04183 whole entry): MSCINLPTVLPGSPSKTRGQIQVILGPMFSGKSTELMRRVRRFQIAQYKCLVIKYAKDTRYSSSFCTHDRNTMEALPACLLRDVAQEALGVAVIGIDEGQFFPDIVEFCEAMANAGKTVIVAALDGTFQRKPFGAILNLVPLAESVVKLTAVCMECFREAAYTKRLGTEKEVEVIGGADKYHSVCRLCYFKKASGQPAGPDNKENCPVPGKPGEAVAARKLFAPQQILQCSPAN

Acidic leucine-rich nuclear phosphoprotein 32 family member A (Homo sapiens), sequence (P39687 whole entry): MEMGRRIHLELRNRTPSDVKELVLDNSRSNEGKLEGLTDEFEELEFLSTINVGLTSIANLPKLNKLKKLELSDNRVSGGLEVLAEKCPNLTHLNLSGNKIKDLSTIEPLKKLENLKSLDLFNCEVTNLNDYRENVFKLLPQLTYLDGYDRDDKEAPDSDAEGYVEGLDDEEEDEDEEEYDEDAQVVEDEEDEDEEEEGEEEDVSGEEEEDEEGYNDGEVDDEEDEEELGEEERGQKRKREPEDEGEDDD
Protein LSM12 (Homo sapiens), sequence (Q3MHD2 whole entry): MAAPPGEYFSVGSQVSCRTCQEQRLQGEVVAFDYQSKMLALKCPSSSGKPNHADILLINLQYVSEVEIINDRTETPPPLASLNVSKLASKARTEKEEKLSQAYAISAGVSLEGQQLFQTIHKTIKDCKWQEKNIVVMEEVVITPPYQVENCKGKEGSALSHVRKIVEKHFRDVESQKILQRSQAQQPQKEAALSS
Cyclin-G-associated kinase (Homo sapiens), sequence (O14976 whole entry): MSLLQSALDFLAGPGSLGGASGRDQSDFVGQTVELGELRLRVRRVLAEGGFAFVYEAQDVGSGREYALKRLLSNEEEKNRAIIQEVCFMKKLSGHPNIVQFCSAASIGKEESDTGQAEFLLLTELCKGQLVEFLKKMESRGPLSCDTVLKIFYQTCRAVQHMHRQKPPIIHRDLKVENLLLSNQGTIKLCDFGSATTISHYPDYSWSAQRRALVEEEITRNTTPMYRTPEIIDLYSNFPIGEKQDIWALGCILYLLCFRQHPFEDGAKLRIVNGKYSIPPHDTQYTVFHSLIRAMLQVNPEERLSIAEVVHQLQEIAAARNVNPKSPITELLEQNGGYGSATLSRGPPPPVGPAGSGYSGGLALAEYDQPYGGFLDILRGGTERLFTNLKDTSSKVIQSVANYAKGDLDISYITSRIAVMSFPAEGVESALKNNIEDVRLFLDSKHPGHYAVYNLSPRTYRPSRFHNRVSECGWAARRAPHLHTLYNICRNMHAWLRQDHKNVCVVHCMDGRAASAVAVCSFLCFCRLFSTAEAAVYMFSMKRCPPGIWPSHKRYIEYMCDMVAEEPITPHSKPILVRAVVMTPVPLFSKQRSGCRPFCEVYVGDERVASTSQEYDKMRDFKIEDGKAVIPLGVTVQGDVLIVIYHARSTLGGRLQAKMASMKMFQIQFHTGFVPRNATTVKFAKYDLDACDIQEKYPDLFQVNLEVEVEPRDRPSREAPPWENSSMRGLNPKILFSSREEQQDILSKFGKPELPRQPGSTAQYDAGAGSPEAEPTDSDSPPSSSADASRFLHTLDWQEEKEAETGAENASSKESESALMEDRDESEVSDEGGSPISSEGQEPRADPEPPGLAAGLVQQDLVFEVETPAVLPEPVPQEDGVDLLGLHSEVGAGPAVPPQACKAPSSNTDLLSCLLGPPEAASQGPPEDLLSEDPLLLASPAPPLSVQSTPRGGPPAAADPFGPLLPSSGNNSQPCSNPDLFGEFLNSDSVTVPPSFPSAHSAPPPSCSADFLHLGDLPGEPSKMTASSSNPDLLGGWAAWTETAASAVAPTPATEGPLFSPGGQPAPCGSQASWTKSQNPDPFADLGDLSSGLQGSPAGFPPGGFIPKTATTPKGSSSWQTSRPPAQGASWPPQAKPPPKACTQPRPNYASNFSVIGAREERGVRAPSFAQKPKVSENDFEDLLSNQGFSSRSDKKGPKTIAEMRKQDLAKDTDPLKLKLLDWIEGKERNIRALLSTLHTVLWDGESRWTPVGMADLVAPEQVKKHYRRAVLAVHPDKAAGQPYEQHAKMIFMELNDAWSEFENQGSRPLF
Inhibitor of nuclear factor kappa-B kinase subunit epsilon (Homo sapiens), sequence (Q14164 whole entry): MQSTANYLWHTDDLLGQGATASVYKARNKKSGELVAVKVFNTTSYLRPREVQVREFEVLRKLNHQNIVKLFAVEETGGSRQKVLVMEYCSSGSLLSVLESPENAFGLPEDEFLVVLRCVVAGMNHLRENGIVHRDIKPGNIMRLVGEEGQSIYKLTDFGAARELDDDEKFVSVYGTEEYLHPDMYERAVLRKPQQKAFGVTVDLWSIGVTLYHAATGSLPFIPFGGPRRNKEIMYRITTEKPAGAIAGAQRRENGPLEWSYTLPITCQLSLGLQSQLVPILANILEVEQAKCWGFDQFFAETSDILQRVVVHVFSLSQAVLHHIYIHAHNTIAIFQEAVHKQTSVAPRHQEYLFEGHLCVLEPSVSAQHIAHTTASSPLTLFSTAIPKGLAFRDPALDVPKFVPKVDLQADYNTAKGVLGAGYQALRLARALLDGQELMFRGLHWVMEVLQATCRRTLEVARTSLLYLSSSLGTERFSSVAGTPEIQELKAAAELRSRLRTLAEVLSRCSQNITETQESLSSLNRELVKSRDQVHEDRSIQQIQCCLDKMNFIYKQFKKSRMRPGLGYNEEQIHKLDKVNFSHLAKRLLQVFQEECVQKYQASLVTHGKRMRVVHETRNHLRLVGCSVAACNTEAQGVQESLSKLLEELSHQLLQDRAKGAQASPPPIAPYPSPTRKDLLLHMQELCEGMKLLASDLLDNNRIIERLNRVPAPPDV
Serine/threonine-protein kinase RIO3 (Homo sapiens), sequence (O14730 whole entry, the tested form may be a part): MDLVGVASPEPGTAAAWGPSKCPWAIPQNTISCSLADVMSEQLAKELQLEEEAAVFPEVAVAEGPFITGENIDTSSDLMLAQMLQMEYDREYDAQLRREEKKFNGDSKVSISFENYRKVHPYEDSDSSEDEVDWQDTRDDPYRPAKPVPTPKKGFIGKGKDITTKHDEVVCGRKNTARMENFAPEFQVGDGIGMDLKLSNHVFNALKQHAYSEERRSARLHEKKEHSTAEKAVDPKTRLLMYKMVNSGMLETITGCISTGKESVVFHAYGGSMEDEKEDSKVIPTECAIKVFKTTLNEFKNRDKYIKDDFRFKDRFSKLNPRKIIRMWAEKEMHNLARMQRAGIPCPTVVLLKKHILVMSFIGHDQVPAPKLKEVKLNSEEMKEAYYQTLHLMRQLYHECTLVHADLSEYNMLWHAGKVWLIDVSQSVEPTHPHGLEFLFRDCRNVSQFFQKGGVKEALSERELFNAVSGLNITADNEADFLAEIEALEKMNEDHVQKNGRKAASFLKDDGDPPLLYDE
Y-box-binding protein 1 (Homo sapiens), sequence (P67809 whole entry): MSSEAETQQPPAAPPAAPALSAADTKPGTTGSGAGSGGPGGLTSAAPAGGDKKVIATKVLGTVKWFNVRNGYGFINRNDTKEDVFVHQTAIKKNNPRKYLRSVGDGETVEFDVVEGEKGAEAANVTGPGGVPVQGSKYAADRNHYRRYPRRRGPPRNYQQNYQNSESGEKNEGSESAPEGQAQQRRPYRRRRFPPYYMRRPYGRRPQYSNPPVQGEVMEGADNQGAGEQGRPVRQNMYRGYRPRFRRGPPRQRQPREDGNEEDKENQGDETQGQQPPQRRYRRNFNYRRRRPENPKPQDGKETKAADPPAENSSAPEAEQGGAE
Casein kinase II subunit beta (Homo sapiens), sequence (P67870 whole entry): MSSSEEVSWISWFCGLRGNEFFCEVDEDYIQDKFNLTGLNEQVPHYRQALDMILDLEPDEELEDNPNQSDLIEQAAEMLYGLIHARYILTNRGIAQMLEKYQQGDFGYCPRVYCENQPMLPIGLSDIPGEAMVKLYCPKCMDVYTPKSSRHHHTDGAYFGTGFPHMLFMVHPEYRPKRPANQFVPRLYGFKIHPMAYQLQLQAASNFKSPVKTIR
Opioid growth factor receptor (Homo sapiens), sequence (Q9NZT2 whole entry): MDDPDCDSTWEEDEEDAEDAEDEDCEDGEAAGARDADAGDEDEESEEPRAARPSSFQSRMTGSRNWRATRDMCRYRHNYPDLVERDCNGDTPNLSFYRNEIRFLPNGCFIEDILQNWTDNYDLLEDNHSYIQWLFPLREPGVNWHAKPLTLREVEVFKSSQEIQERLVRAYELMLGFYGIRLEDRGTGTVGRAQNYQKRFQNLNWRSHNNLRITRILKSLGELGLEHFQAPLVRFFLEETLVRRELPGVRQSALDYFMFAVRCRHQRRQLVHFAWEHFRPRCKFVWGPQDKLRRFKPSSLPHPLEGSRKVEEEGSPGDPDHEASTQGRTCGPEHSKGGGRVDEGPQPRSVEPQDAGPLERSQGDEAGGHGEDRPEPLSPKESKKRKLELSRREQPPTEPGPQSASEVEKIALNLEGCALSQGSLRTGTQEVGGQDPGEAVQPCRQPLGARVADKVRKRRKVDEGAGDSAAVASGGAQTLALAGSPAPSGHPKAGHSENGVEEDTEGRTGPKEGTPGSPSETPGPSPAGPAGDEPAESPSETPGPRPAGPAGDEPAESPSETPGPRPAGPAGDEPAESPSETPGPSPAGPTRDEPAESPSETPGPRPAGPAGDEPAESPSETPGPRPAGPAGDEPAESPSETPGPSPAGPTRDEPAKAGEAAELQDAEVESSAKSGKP
Replication factor C subunit 5 (Homo sapiens), sequence (P40937 whole entry): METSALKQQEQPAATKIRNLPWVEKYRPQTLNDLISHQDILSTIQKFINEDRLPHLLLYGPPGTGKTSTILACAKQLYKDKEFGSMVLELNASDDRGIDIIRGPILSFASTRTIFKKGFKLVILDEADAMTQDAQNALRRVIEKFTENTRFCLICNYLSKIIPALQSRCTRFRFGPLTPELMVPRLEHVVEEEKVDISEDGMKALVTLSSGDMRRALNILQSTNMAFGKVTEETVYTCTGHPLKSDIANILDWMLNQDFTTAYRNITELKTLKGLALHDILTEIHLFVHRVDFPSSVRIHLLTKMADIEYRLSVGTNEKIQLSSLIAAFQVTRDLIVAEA
Cytosolic iron-sulfur assembly component 2A (Homo sapiens), sequence (Q9H5X1 whole entry): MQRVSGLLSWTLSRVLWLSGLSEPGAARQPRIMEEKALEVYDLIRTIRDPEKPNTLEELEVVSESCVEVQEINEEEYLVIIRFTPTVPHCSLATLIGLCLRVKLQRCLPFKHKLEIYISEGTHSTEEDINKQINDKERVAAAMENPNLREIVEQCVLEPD

**Q.** With `COc1cc(O)c2c(c1)/C=C/C[C@H](O)[C@H](O)C(=O)/C=C\C[C@H](C)OC2=O` as the molecule, how does the Activity [1] read?
**A.** Non-Toxic

**Q.** And the Activity [2]?
**A.** 0%

**Q.** And the Activity [3]?
**A.** 19%

**Q.** With `C=CC(=O)Nc1ccccc1Nc1nc(Nc2ccc(N3CCN(C)CC3)cc2)ncc1Cl` as the molecule, how does the inhibition [4] read?
**A.** 59.3%

**Q.** And the Activity (NCI-H358)?
**A.** Active

**Q.** What does the source list for `C=CC(=O)Nc1ccccc1Nc1nc(Nc2ccc(N3CCN(CCOCCOCCOCCNC(=O)CCCC[C@@H]4SC[C@@H]5NC(=O)N[C@@H]54)CC3)cc2)ncc1Cl`?
**A.** Activity [5]: Active; Activity [6]: Active; Activity [7]: Active; Activity [8]: Active; Activity [9]: Active; Activity [10]: Active; Activity [11]: Active; Activity [12]: Active; Activity [13]: Active; Activity [14]: Active; Activity [15]: Active; Activity [16]: Active; Activity [17]: Active
